How the values were obtained:
[1] = molecular target: Muscarinic acetylcholine receptor; experiment: Receptor binding affinity against Muscarinic acetylcholine receptor from guinea pig heart was determined using [3H]- QNB as radioligand; assay type: protein assay, Cavia porcellus
Outline: (§1)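 Guinea pig hearts dissected in Krebs-Henseleit pH 7.4 with 1 mM PMSF, Polytron-homogenized in ice-cold 50 mM phosphate/PMSF buffer pH 7.4, ≤0.3 mg/mL protein. Competition against 2 nM (−)-[3H]QNB, triplicates at 25 °C for 80 min, 10 µM atropine nonspecific. Centrifugation, scintillation counting of pellets. Graphical IC50 to Ki by the Jacobs method; means ± SEM, 2–3 experiments.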

[2] = species on record: Cavia porcellus; experiment: Antimuscarinic potency using isolated guinea pig urinary bladder; assay type: functional
Outline: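 Male guinea pigs (~300 g) killed and exsanguinated; urinary bladder smooth muscle strips mounted in 37 °C Krebs-Henseleit baths (pH 7.4, carbogen), ~5 mN resting tension, isometric tension recorded. A control cumulative carbachol curve was run, then washout, ≥15 min rest, and 60 min with a fixed antagonist concentration before a second curve. Dose ratio from graphical EC50s; KB = [A]/(r − 1).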

[3] = molecular target: Muscarinic acetylcholine receptor; experiment: Receptor binding affinity against Muscarinic acetylcholine receptor from guinea pig urinary bladder was determined using [3H]- QNB as radioligand; assay type: protein assay, Cavia porcellus
Outline: (§2)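 Guinea pig urinary bladder dissected in PMSF-containing Krebs-Henseleit pH 7.4 and Polytron-homogenized in ice-cold 50 mM phosphate buffer pH 7.4 with 1 mM PMSF (≤0.3 mg/mL protein). Competition against 2 nM (−)-[3H]QNB; triplicates at 25 °C for 60 min; 10 µM atropine defines nonspecific binding. Pellets from centrifugation were scintillation counted. IC50 taken graphically, Ki by the Jacobs method; means ± SEM, 2–3 experiments.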

[4] = molecular target: Muscarinic acetylcholine receptor; experiment: Receptor binding affinity against Muscarinic acetylcholine receptor from guinea pig cerebral cortex was determined using [3H]- QNB as radioligand; assay type: tissue-based, Cavia porcellus
Outline: (§3)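 Guinea pig cerebral cortex homogenized (Potter-Elvehjem) in ice-cold 50 mM Na/K phosphate buffer pH 7.4 with 1 mM PMSF, ≤0.3 mg/mL protein. Competition with (−)-[3H]QNB (2 nM final), triplicates incubated at 25 °C for 80 min, nonspecific binding with 10 µM atropine. Ended by centrifugation; pellets counted by scintillation. IC50 read graphically, converted to Ki by the Jacobs method; means ± SEM of 2–3 experiments.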

[5] = molecular target: Muscarinic acetylcholine receptor; experiment: Receptor binding affinity against Muscarinic acetylcholine receptor from guinea pig parotid gland was determined using [3H]- QNB as radioligand; assay type: protein assay, Cavia porcellus
Outline: (§4)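 Guinea pig parotid glands dissected in Krebs-Henseleit pH 7.4 with 1 mM PMSF, Polytron-homogenized in ice-cold 50 mM phosphate/PMSF pH 7.4, ≤0.3 mg/mL protein. Displacement of 2 nM (−)-[3H]QNB, triplicates at 25 °C for 210 min, 10 µM atropine for nonspecific binding. Centrifugation, then pellet scintillation counting. Ki from graphical IC50 via the Jacobs correction; means ± SEM of 2–3 experiments.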

[6] = molecular target: Muscarinic acetylcholine receptor; experiment: Receptor binding affinity (Ki) for Muscarinic acetylcholine receptor (urinary bladder) was determined by competition radioligand -[3H]- QNB binding assay; assay type: protein assay, Cavia porcellus; outline: as §2
[7] = molecular target: Muscarinic acetylcholine receptor; experiment: Receptor binding affinity (Ki) for Muscarinic acetylcholine receptor (heart)was determined by competition radioligand -[3H]- QNB binding assay; assay type: protein assay, Cavia porcellus; outline: as §1
[8] = molecular target: Muscarinic acetylcholine receptor; experiment: Receptor binding affinity (Ki) for Muscarinic acetylcholine receptor (parotid glands) was determined by competition radioligand -[3H]- QNB binding assay; assay type: protein assay, Cavia porcellus
Outline: as §4, with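 “counting.” for “counting. Ki from graphical IC50 via the Jacobs correction; means ± SEM of 2–3 experiments.”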

[9] = molecular target: Muscarinic acetylcholine receptor; experiment: Receptor binding affinity (Ki) against Muscarinic acetylcholine receptor (cerebral cortex) was determined by competition radioligand -[3H]- QNB binding assay; assay type: tissue-based, Cavia porcellus
Outline: as §3, with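 “scintillation.” for “scintillation. IC50 read graphically, converted to Ki by the Jacobs method; means ± SEM of 2–3 experiments.”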

Compound | Ki [1] | Kb [2] | Ki [3] | Ki [4] | Ki [5] | Ki [6] | Ki [7] | Ki [8] | Ki [9]
OCc1ccc2oc(C3=CN4CCC3CC4)cc2c1 | 1840 nM | 13400 nM | 2900 nM | 1400 nM | 10700 nM |  |  |  | 
C1=C(c2cc3cc(-c4ccccc4)ccc3o2)C2CCN1CC2 |  |  |  |  |  | 332 nM | 376 nM | 410 nM | 289 nM
Brc1ccc2oc(C3=CN4CCC3CC4)cc2c1 |  | 178 nM |  |  |  | 156 nM | 86 nM | 109 nM | 39 nM
Nc1ccc2oc(C3=CN4CCC3CC4)cc2c1 | 837 nM |  |  | 212 nM | 683 nM |  |  |  | 
C1=C(c2cc3ncccc3o2)C2CCN1CC2 | 61 nM |  | 83 nM | 21 nM | 110 nM |  |  |  | 
OCc1cccc2cc(C3=CN4CCC3CC4)oc12 | 1360 nM |  | 2000 nM | 330 nM | 1024 nM |  |  |  | 
Cc1ccc2oc(C3=CN4CCC3CC4)cc2c1 |  |  |  |  |  | 364 nM | 238 nM | 295 nM | 116 nM
O=[N+]([O-])c1ccc2oc(C3=CN4CCC3CC4)cc2c1 | 460 nM |  |  | 139 nM | 515 nM |  |  |  | 
C1=C(c2cc3cccc(-c4ccccc4)c3o2)C2CCN1CC2 |  |  |  |  |  | 330 nM | 260 nM | 410 nM | 135 nM
C1=C(c2oc3ccccc3c2-c2ccccc2)C2CCN1CC2 |  | 148 nM |  |  |  | 107 nM | 72 nM | 56 nM | 20 nM
N#Cc1ccc2oc(C3=CN4CCC3CC4)cc2c1 |  |  |  |  |  |  | 160 nM | 236 nM | 60 nM
O=Cc1ccc2oc(C3=CN4CCC3CC4)cc2c1 |  |  |  |  |  | 1300 nM | 920 nM | 1571 nM | 364 nM
COc1cc(CO)cc2cc(C3=CN4CCC3CC4)oc12 | 5400 nM | 10000 nM | 9400 nM | 3665 nM | 20000 nM |  |  |  | 
O=[N+]([O-])c1cc(I)c2oc(C3=CN4CCC3CC4)cc2c1 | 1900 nM |  | 1600 nM | > 150 nM | > 1000 nM |  |  |  | 
COc1cc(C=O)cc2cc(C3=CN4CCC3CC4)oc12 |  |  |  |  |  | 3900 nM | 2040 nM | 7600 nM | 1170 nM
Cc1c(C2=CN3CCC2CC3)oc2ccccc12 |  |  |  |  |  |  | 77.8 nM | 204 nM | 25.3 nM
Fc1ccc2oc(C3=CN4CCC3CC4)cc2c1 | 34 nM |  | 37 nM | 6.3 nM | 30 nM |  |  |  | 
O=Cc1cc(I)c2oc(C3=CN4CCC3CC4)cc2c1 |  |  |  |  |  | 1000 nM | 517 nM | 1300 nM | 221 nM
OCc1cc(I)c2oc(C3=CN4CCC3CC4)cc2c1 | 462 nM |  | 802 nM | 197 nM | 970 nM |  |  |  | 
OCc1cc(I)cc2cc(C3=CN4CCC3CC4)oc12 | 1100 nM |  | 2460 nM | 480 nM | 2700 nM |  |  |  | 
O=Cc1cc(I)cc2cc(C3=CN4CCC3CC4)oc12 |  |  |  |  |  | 600 nM | 314 nM | 2300 nM | 358 nM
Cc1cccc2cc(C3=CN4CCC3CC4)oc12 |  |  |  |  |  |  | 76 nM | 76 nM | 25 nM
Brc1cccc2cc(C3=CN4CCC3CC4)oc12 |  | 123 nM |  |  |  | 97 nM | 44 nM | 216 nM | 15 nM
Brc1c(C2=CN3CCC2CC3)oc2ccccc12 |  |  |  |  |  | 116 nM | 106 nM | 161 nM | 40 nM
O=Cc1cccc2cc(C3=CN4CCC3CC4)oc12 |  |  |  |  |  | 1700 nM | 1612 nM | 3023 nM | 648 nM
N#Cc1cc(I)c2oc(C3=CN4CCC3CC4)cc2c1 |  |  |  | 440 nM |  |  |  |  | 

From ChEMBL document CHEMBL1129078, “3-(2-Benzofuranyl)quinuclidin-2-ene derivatives: novel muscarinic antagonists” (J Med Chem, 1996)
